Blank lines part the entries; values can stand above or below the compound they belong to. Calls of active or inactive are those of the source. The calls are words filed in the database; no cut-off is given here.
Key:
[1] = target: Voltage-gated inwardly rectifying potassium channel KCNH2 (Homo sapiens, UniProt Q12809)
[2] = Ratio of AUC in Brain to AUC in plasma; format: ADME, cell-free; conditions: brain and plasma; read-out: Ratio AUC
[3] = target: Sigma intracellular receptor 2 (Homo sapiens, UniProt Q5BJF2); test: Binding affinity to Sigma 2-receptor (unknown origin)
Sigma intracellular receptor 2, sequence (Q5BJF2 whole entry): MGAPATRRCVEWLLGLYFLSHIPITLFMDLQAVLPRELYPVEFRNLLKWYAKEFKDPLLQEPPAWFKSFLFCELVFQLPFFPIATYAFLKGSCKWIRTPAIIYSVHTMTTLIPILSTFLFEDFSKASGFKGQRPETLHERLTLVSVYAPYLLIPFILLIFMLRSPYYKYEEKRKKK

[4] = system: N2a; test: Anti-synaptotoxic activity against mouse Neuro-2a cells assessed as inhibition of amyloid beta (1 to 42)-induced cytotoxicity by MTT-based Trafficking assay; format: functional
[5] = Half life in mouse liver microsomes; format: ADME, Microsome
[6] = Ratio of drug level in brain to plasma measured after 24 hrs; format: ADME, cell-free; conditions: brain and plasma, read-out: BPR
[7] = Cognitive enhancing effect in transgenic hAPP Swe/Ldn mouse assessed as swimming length measured after 1 day by Morris Water maze method (reference value: 3518 +/-138 cm); format: ADME; conditions: buffer, 24 h
[8] = Cognitive enhancing effect in transgenic hAPP Swe/Ldn mouse assessed as swimming length measured after 3 days by Morris Water maze method (reference value: 2854 +/-267 cm); format: ADME; conditions: buffer, 72 h, time 3 day
[9] = Free drug level in brain; format: ADME, tissue-based
[10] = Prevention of vesicular membrane trafficking in Sprague-Dawley rat neurons assessed as inhibition of amyloid beta oligomer binding to […] receptor at 10 uM pretreated with compounds followed by amyloid beta oligomer challenge and measured after 1 hr by ELISA relative to control; format: functional; conditions: Neuron
[11] = Cognitive enhancing effect in non-transgenic mouse assessed as swimming length measured after 1 day by Morris Water maze method (reference value: 3791 +/-150 cm); format: ADME; conditions: buffer, 24 h
[12] = Reversal of amyloid beta oligomer-induced vesicular membrane trafficking in Sprague-Dawley rat neurons pretreated with amyloid beta oligomer for 1 hr followed by compound treatment by ELISA; format: functional, tissue-based; conditions: neuron
[13] = Cognitive enhancing effect in non-transgenic mouse assessed as swimming length measured after 2 day by Morris Water maze method (reference value: 2666 +/-294 cm); format: ADME; conditions: buffer, 48 h
[14] = Improvement in learning and spatial memory in non-transgenic mouse assessed as spontaneous alteration measured by Y-maze method (reference value: 62.6 +/-3.7%); format: ADME
[15] = Improvement in learning and spatial memory in transgenic hAPP Swe/Ldn mouse assessed as spontaneous alteration measured by Y-maze method (reference value: 56.1 +/-2.8%); format: ADME
[16] = Efflux ratio of apparent permeability from basolateral to apical membrane over apical to basolateral membrane in human Caco2 cells; format: ADME, cell-based; conditions: Caco-2
[17] = Cognitive enhancing effect in transgenic hAPP Swe/Ldn mouse assessed as swimming length measured after 2 day by Morris Water maze method (reference value: 3252 +/-329 cm); format: ADME; conditions: buffer, 48 h
[18] = Prevention of vesicular membrane trafficking in Sprague-Dawley rat neurons assessed as inhibition of amyloid beta oligomer binding to […] receptor pretreated with compounds followed by amyloid beta oligomer challenge and measured after 1 hr by ELISA; format: functional, tissue-based; conditions: neuron
[19] = Free drug level in plasma; format: ADME, cell-free
[20] = Cognitive enhancing effect in non-transgenic mouse assessed as swimming length measured after 4 days by Morris Water maze method (reference value: 1797 +/-219 cm); format: ADME; conditions: buffer, 96 h, time 4 day
[21] = Cognitive enhancing effect in transgenic hAPP Swe/Ldn mouse assessed as swimming length measured after 4 days by Morris Water maze method (reference value: 2426 +/-287 cm); format: ADME; conditions: buffer, 96 h, time 4 day
[22] = system: Mus musculus; test: Induction of amyloid beta oligomer release in interstitial brain fluid in iv dosed transgenic hAPP Swe/Ldn mouse; format: functional, organism-based
Method in brief: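 Compound given intravenously to live transgenic mice. Microelectrodes coated with antibodies to total Aβ or to Aβ oligomers were inserted into the brain, and soluble Aβ in interstitial fluid was measured minute by minute.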

[23] = Cognitive enhancing effect in non-transgenic mouse assessed as restoration of freezing time measured by Contextual fear conditioning test (reference value: 52 +/-5%); format: ADME
[24] = Reversal of amyloid beta oligomer-induced vesicular membrane trafficking in Sprague-Dawley rat neurons at 1 uM pretreated with amyloid beta oligomer for 1 hr followed by compound treatment by ELISA relative to control; format: functional; conditions: Neuron
[25] = Unbound brain-to-plasma concentration ratio measured after 24 hrs; format: ADME, cell-free; conditions: brain and plasma, read-out: K(p,uu,brain)
[26] = Cognitive enhancing effect in non-transgenic mouse assessed as swimming length measured after 3 days by Morris Water maze method (reference value: 2173 +/-213 cm); format: ADME; conditions: buffer, 72 h, time 3 day
[27] = Cognitive enhancing effect in transgenic hAPP Swe/Ldn mouse assessed as restoration of freezing time measured by Contextual fear conditioning test (reference value: 32 +/-6%); format: ADME

Voltage-gated inwardly rectifying potassium channel KCNH2, sequence (Q12809 whole entry): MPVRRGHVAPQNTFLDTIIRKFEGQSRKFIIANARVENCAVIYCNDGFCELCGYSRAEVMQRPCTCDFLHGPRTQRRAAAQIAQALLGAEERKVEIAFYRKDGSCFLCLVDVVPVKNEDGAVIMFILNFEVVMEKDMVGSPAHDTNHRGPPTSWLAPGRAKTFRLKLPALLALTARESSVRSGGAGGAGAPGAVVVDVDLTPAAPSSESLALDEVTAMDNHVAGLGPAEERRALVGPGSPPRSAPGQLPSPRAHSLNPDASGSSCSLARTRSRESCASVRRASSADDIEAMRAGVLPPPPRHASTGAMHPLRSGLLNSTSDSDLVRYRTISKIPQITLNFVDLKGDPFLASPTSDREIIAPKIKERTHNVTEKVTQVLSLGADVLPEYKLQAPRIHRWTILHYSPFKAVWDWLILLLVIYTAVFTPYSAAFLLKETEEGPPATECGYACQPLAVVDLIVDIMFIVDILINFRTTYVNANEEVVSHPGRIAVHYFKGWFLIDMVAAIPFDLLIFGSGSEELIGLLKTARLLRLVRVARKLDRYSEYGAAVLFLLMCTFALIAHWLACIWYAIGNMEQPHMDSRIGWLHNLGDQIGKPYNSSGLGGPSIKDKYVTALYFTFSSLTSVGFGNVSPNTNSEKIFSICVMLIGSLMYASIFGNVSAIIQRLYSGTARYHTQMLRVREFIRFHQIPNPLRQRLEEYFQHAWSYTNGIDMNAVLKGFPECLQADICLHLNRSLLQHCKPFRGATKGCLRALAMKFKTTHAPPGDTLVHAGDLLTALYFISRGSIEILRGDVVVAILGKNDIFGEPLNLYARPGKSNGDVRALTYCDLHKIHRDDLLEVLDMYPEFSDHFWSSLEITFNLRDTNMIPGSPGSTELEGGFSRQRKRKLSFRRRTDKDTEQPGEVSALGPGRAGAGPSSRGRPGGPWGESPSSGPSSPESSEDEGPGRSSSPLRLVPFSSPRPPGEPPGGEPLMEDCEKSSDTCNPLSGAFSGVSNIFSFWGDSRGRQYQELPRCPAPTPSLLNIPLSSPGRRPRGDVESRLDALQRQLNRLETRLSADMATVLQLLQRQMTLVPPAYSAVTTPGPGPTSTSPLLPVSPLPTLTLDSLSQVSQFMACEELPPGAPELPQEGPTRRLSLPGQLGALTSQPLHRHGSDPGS

half-life [5]: 27 min
Kp at 24 h [6]: 2
Compound: C[C@H](CCc1ccc(Cl)cc1)NCc1ccc(C(F)(F)F)cc1
EC50 [1]: 780 nM
Activity [4]: 5.7 µM

Ki [3]: 120 nM
half-life [5]: 53 min
Compound: C[C@@H](CCc1ccc(Cl)c(Cl)c1)NCc1ccc(C(F)(F)F)cc1
EC50 [1]: 1100 nM
Activity [4]: 11.7 µM

half-life [5]: 33 min
Kp at 24 h [6]: 8.2
Compound: C[C@H](CCc1ccc(Cl)c(Cl)c1)NCc1ccc(C(F)(F)F)cc1
EC50 [1]: 4400 nM
Activity [4]: 2 µM

The remaining lines, values behind:

Compound: CC(C)Oc1cc(CCC(C)(C)N2Cc3cccc(F)c3C2)ccc1O
EC50 [1]: 9600 nM
Kp [2]: 5.64
Ki [3]: 11 nM
Activity [4]: 0.25 µM
half-life [5]: 4 min
Kp at 24 h [6]: 5.4

Compound: COc1cc2c(cc1OC)CN([C@H](C)CCc1ccc(Cl)c(Cl)c1)C2
EC50 [1]: 290 nM
Ki [3]: 0.44 nM
Activity [4]: 0.7 µM
half-life [5]: 61 min

Compound: CC(C)(C)Oc1cc(CCC(C)(C)N2Cc3ccc(S(C)(=O)=O)cc3C2)ccc1O
Activity [7]: 3230 cm
Activity [8]: 1987 cm
fraction unbound [9]: 0.13
inhibition at 10 µM [10]: 71%
Activity [11]: 3317 cm
EC50 [12]: 358 nM
Activity [13]: 2739 cm
Activity [14]: 65.3%
Activity [15]: 58.5%
efflux ratio [16]: 0.95
Activity [17]: 2332 cm
EC50 [18]: 6800 nM
fraction unbound [19]: 0.05
Activity [20]: 2008 cm
EC50 [1]: 26000 nM
Activity [21]: 1611 cm
Activity [22]: Active
Kp [2]: 2.51
Ki [3]: 8.5 nM
Activity [23]: 51%
inhibition at 1 µM [24]: 88%
Activity [4]: 0.31 µM
half-life [5]: 45 min
Kp uu at 24 h [25]: 6.75
Kp at 24 h [6]: 5.7
Activity [26]: 2262 cm
Activity [27]: 45%

Compound: COc1cc(CC[C@@H](C)N2Cc3cccc(F)c3C2)ccc1O
Activity [4]: 0.25 µM
half-life [5]: 16 min

Compound: COc1cc(CCC(C)NCc2ccc(C(F)(F)F)cc2)ccc1O (configuration not stated)
Activity [4]: 2.2 µM

— ChEMBL document CHEMBL4837254, “Discovery of Investigational Drug CT1812, an Antagonist of the Sigma-2 Receptor Complex for Alzheimer's Disease” (ACS Med Chem Lett, 2021)
